# Laboratory results as given in ChEMBL document CHEMBL1255280, “P-glycoprotein limits oral availability, brain penetration, and toxicity of an anionic drug, the antibiotic salinomycin” (Antimicrob Agents Chemother, 2008).
# What was measured:
# [1] = Tmax in wild-type mouse at 10 mg/kg, po; format: ADME, organism-based; parameters: dose 10 mg/kg, route oral; details: in vivo
# Method in brief: (§1)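 Fasted (3 h) FVB WT mice (n = 5) were given 10 mg/kg by gavage (10 ml/kg of 1 mg/ml, an ethanol stock diluted 10-fold in saline). Tail-vein plasma was collected from 0.25 to 6 h and measured by LC-MS/MS. Only the trapezoidal AUC0-6 was calculated. Cmax and Tmax were taken from the observed data.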
# Mus musculus [2] = assay: Ratio of AUC (0 to 6 hrs) in mdr1a/1b double knockout mouse to AUC (0 to 6 hrs) in wild-type mouse at 1 mg/kg, po; format: ADME, organism-based; parameters: dose 1 mg/kg, route oral; details: in vivo
# Method in brief: (§2)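 Male FVB WT or Mdr1a/1b–/– mice (n = 5) were fasted 3 h. They received 1 mg/kg by gavage (10 ml/kg of 0.1 mg/ml, made as an ethanol stock diluted 100-fold in saline). Tail-vein plasma was sampled at 0.25, 0.5, 1, 2, 4 and 6 h and analysed by LC-MS/MS. Noncompartmental trapezoidal AUC0-6 and AUC(0-∞). Cmax and Tmax were taken from the observed data.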
# [3] = Drug uptake in wild-type mouse brain at 1 mg/kg, iv after 180 mins by LC-MS/MS analysis; format: ADME, organism-based; parameters: dose 1 mg/kg, route intravenous; details: read-out: Drug uptake
# Method in brief: (§3)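 WT or Mdr1a/1b–/– mice (n = 4) received a single 1 mg/kg i.v. tail-vein bolus (5 ml/kg; 0.2 mg/ml in ethanol/saline). At 180 min, plasma, brain, liver and small intestinal contents were collected. Salinomycin was quantified by LC-MS/MS. Brain/plasma ratios were calculated. Wilcoxon rank sum test.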
# [4] = AUC (0 to 6 hrs) in wild-type mouse at 10 mg/kg, po; format: ADME, organism-based; parameters: time < 6 hr, dose 10 mg/kg, route oral; details: plasma; method in brief: as §1
# [5] = Plasma clearance in mdr1a/1b double knockout mouse at 1 mg/kg, iv; format: ADME, organism-based; parameters: dose 1 mg/kg, route intravenous
# Method in brief: (§4)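 Male FVB WT or Mdr1a/1b–/– mice (n = 5). Dosing solution was 10 mg/ml in absolute ethanol, diluted 50-fold with saline to 0.2 mg/ml, and given as a single i.v. tail-vein bolus of 1 mg/kg (5 ml/kg). Tail-vein plasma was sampled at 0.125–6 h and analysed by LC-MS/MS. Noncompartmental analysis with trapezoidal AUC0-6 and AUC(0-∞). CL = dose/AUC(0-∞). Wilcoxon rank sum test.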
# Liver = assay: Ratio of drug uptake in liver in mdr1a/1b double knockout mouse to drug uptake in liver in wild-type mouse at 1 mg/kg, iv after 180 mins by LC-MS/MS analysis; format: ADME, organism-based; parameters: dose 1 mg/kg, route intravenous; details: in vivo, 3 h; method in brief: as §3
# [6] = AUC (0 to infinity) in wild-type mouse at 1 mg/kg, po; format: ADME, organism-based; parameters: time infinity, dose 1 mg/kg, route oral; details: plasma; method in brief: as §2
# [7] = Ratio of drug uptake in small intestinal content in mdr1a/1b double knockout mouse to drug uptake in small intestinal content in wild-type mouse at 1 mg/kg, iv after 180 mins by LC-MS/MS analysis; format: ADME, organism-based; parameters: dose 1 mg/kg, route intravenous; details: in vivo, 3 h; method in brief: as §3
# Mus musculus [8] = assay: Ratio of Cmax in mdr1a/1b double knockout mouse to Cmax in wild-type mouse at 1 mg/kg, po; format: ADME, organism-based; parameters: dose 1 mg/kg, route oral; details: in vivo; method in brief: as §2
# [9] = Drug uptake in mdr1a/1b double knockout mouse liver at 1 mg/kg, iv after 180 mins by LC-MS/MS analysis; format: ADME, organism-based; parameters: dose 1 mg/kg, route intravenous; details: read-out: Drug uptake; method in brief: as §3
# [10] = AUC (0 to 6 hrs) in wild-type mouse at 1 mg/kg, po; format: ADME, organism-based; parameters: time < 6 hr, dose 1 mg/kg, route oral; details: plasma; method in brief: as §2
# [11] = Ratio of drug uptake in brain to drug uptake in plasma in mdr1a/1b double knockout mouse at 1 mg/kg, iv after 180 mins by LC-MS/MS analysis; format: ADME, organism-based; parameters: dose 1 mg/kg, route intravenous; method in brief: as §3
# Plasma = assay: Ratio of drug uptake in plasma in mdr1a/1b double knockout mouse to drug uptake in plasma in wild-type mouse at 1 mg/kg, iv after 180 mins by LC-MS/MS analysis; format: ADME, organism-based; parameters: dose 1 mg/kg, route intravenous; details: in vivo, 3 h; method in brief: as §3
# [12] = AUC (0 to infinity) in wild-type mouse at 1 mg/kg, iv; format: ADME, organism-based; parameters: time infinity, dose 1 mg/kg, route intravenous; details: plasma; method in brief: as §4
# Mus musculus [13] = assay: Ratio of AUC (0 to infinity) in mdr1a/1b double knockout mouse to AUC (0 to infinity) in wild-type mouse at 1 mg/kg, po; format: ADME, organism-based; parameters: dose 1 mg/kg, route oral; details: in vivo; method in brief: as §2
# [14] = Cmax in wild-type mouse at 10 mg/kg, po; format: ADME, organism-based; parameters: dose 10 mg/kg, route oral; details: in vivo; method in brief: as §1
# Mus musculus [15] = assay: Ratio of plasma clearance in mdr1a/1b double knockout mouse to plasma clearance in wild-type mouse at 1 mg/kg, iv; format: ADME, organism-based; parameters: dose 1 mg/kg, route intravenous; details: in vivo; method in brief: as §4
# [16] = Drug uptake in mdr1a/1b double knockout mouse plasma at 1 mg/kg, iv after 180 mins by LC-MS/MS analysis; format: ADME, organism-based; parameters: dose 1 mg/kg, route intravenous; details: read-out: Drug uptake; method in brief: as §3
# [17] = Cmax in mdr1a/1b double knockout mouse at 1 mg/kg, po; format: ADME, organism-based; parameters: dose 1 mg/kg, route oral; details: in vivo; method in brief: as §2
# [18] = Drug uptake in wild-type mouse liver at 1 mg/kg, iv after 180 mins by LC-MS/MS analysis; format: ADME, organism-based; parameters: dose 1 mg/kg, route intravenous; details: read-out: Drug uptake; method in brief: as §3
# [19] = Drug uptake in mdr1a/1b double knockout mouse small intestinal content at 1 mg/kg, iv after 180 mins by LC-MS/MS analysis; format: ADME, organism-based; parameters: dose 1 mg/kg, route intravenous; details: read-out: Drug uptake; method in brief: as §3
# Mus musculus [20] = assay: Toxicity in mdr1a/1b double knockout mouse at 1 mg/kg, po; format: organism-based; parameters: dose 1 mg/kg, route oral; details: in vivo
# [21] = AUC (0 to 6 hrs) in mdr1a/1b double knockout mouse at 1 mg/kg, po; format: ADME, organism-based; parameters: time < 6 hr, dose 1 mg/kg, route oral; details: plasma; method in brief: as §2
# [22] = Tmax in wild-type mouse at 1 mg/kg, po; format: ADME, organism-based; parameters: dose 1 mg/kg, route oral; details: in vivo; method in brief: as §2
# Brain = assay: Ratio of drug uptake in brain in mdr1a/1b double knockout mouse to drug uptake in brain in wild-type mouse at 1 mg/kg, iv after 180 mins by LC-MS/MS analysis; format: ADME, organism-based; parameters: dose 1 mg/kg, route intravenous; details: in vivo, 3 h; method in brief: as §3
# [23] = AUC (0 to 6 hrs) in wild-type mouse at 1 mg/kg, iv; format: ADME, organism-based; parameters: time < 6 hr, dose 1 mg/kg, route intravenous; details: plasma; method in brief: as §4
# Mus musculus [24] = assay: Ratio of AUC (0 to infinity) in mdr1a/1b double knockout mouse to AUC (0 to infinity) in wild-type mouse at 1 mg/kg, iv; format: ADME, organism-based; parameters: dose 1 mg/kg, route intravenous; details: in vivo; method in brief: as §4
# Mus musculus [25] = assay: Toxicity in mdr1a/1b double knockout mouse assessed as decrease in respiratory frequency at 10 mg/kg, po after 15 to 30 mins; format: organism-based; parameters: dose 10 mg/kg, route oral; details: in vivo
# Method in brief: (§5)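 Fasted (3 h) WT and Mdr1a/1b–/– mice (n = 5) received 10 mg/kg orally by gavage in ethanol/saline (10 ml/kg). They were observed 15 to 30 min after dosing for signs of poisoning, including limb paralysis and respiratory frequency.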
# [26] = Plasma clearance in wild-type mouse at 1 mg/kg, iv; format: ADME, organism-based; parameters: dose 1 mg/kg, route intravenous
# [27] = Ratio of drug uptake in brain to drug uptake in plasma in wild-type mouse at 1 mg/kg, iv after 180 mins by LC-MS/MS analysis; format: ADME, organism-based; parameters: dose 1 mg/kg, route intravenous; method in brief: as §3
# Mus musculus [28] = assay: Toxicity in mdr1a/1b double knockout mouse assessed as paralyzed fore limb and hind limb at 10 mg/kg, po after 15 to 30 mins; format: organism-based, Hindlimb; parameters: dose 10 mg/kg, route oral; details: in vivo; method in brief: as §5
# [29] = Drug uptake in wild-type mouse small intestinal content at 1 mg/kg, iv after 180 mins by LC-MS/MS analysis; format: ADME, organism-based; parameters: dose 1 mg/kg, route intravenous; details: read-out: Drug uptake; method in brief: as §3
# [30] = Drug uptake in wild-type mouse plasma at 1 mg/kg, iv after 180 mins by LC-MS/MS analysis; format: ADME, organism-based; parameters: dose 1 mg/kg, route intravenous; details: read-out: Drug uptake; method in brief: as §3
# [31] = AUC (0 to infinity) in mdr1a/1b double knockout mouse at 1 mg/kg, po; format: ADME, organism-based; parameters: dose 1 mg/kg, route oral, time infinity; details: plasma; method in brief: as §2
# Mus musculus [32] = assay: Toxicity in wild-type mouse at 10 mg/kg, po after 15 to 30 mins; format: organism-based; parameters: dose 10 mg/kg, route oral; details: in vivo; method in brief: as §5
# [33] = Tmax in mdr1a/1b double knockout mouse at 1 mg/kg, po; format: ADME, organism-based; parameters: dose 1 mg/kg, route oral; details: in vivo; method in brief: as §2
# [34] = AUC (0 to 6 hrs) in mdr1a/1b double knockout mouse at 1 mg/kg, iv; format: ADME, organism-based; parameters: time < 6 hr, dose 1 mg/kg, route intravenous; details: plasma; method in brief: as §4
# [35] = Drug uptake in mdr1a/1b double knockout mouse brain at 1 mg/kg, iv after 180 mins by LC-MS/MS analysis; format: ADME, organism-based; parameters: dose 1 mg/kg, route intravenous; details: read-out: Drug uptake; method in brief: as §3
# Mus musculus [36] = assay: Ratio of Tmax in mdr1a/1b double knockout mouse to Tmax in wild-type mouse at 1 mg/kg, po; format: ADME, organism-based; parameters: dose 1 mg/kg, route oral; details: in vivo; method in brief: as §2
# [37] = Cmax in wild-type mouse at 1 mg/kg, po; format: ADME, organism-based; parameters: dose 1 mg/kg, route oral; details: in vivo; method in brief: as §2
# Mus musculus [38] = assay: Ratio of AUC (0 to 6 hrs) in mdr1a/1b double knockout mouse to AUC (0 to 6 hrs) in wild-type mouse at 1 mg/kg, IV; format: ADME, organism-based; parameters: dose 1 mg/kg, route intravenous; details: in vivo; method in brief: as §4
# [39] = AUC (0 to infinity) in mdr1a/1b double knockout mouse at 1 mg/kg, iv; format: ADME, organism-based; parameters: time infinity, dose 1 mg/kg, route intravenous; details: plasma; method in brief: as §4
compound,measurement,setting,value
CC[C@@H](C(=O)[C@@H](C)[C@@H](O)[C@H](C)[C@@H]1O[C@@H]([C@@H](CC)C(=O)O)CC[C@@H]1C)[C@H]1O[C@]2(C=C[C@@H](O)[C@]3(CC[C@@](C)([C@H]4CC[C@](O)(CC)[C@H](C)O4)O3)O2)[C@H](C)C[C@@H]1C [SALINOMYCIN],Tmax,[1],0.5 h
same,Ratio AUC,Mus musculus [2],3.2
same,concentration at 3 h,[3],9.2 ng/g
same,AUC(0-t) at 6 h,[4],2130 ng·h/mL
same,clearance,[5],6.17 mL/min/kg
same,Ratio,Liver,0.9
same,AUC(0-inf),[6],80.2 ng·h/mL
same,Ratio,[7],1.4
same,Ratio,Mus musculus [8],3.1
same,concentration at 3 h,[9],6500 ng/g
same,AUC(0-t) at 6 h,[10],62.1 ng·h/mL
same,Kp at 3 h,[11],0.2
same,Ratio,Plasma,3.7
same,AUC(0-inf),[12],1370 ng·h/mL
same,Ratio AUC,Mus musculus [13],3.1
same,Cmax,[14],517 ng/mL
same,Ratio,Mus musculus [15],0.5
same,concentration at 3 h,[16],270 ng/mL
same,Cmax,[17],41 ng/mL
same,concentration at 3 h,[18],7400 ng/g
same,concentration at 3 h,[19],290 ng/g
same,Activity,Mus musculus [20],Non-toxic
same,AUC(0-t) at 6 h,[21],196 ng·h/mL
same,Tmax,[22],2 h
same,Ratio,Brain,5.8
same,AUC(0-t) at 6 h,[23],1310 ng·h/mL
same,Ratio AUC,Mus musculus [24],2
same,Activity,Mus musculus [25],Toxic
same,clearance,[26],13.7 mL/min/kg
same,Kp at 3 h,[27],0.13
same,Activity,Mus musculus [28],Toxic
same,concentration at 3 h,[29],210 ng/g
same,concentration at 3 h,[30],72.5 ng/mL
same,AUC(0-inf),[31],251 ng·h/mL
same,Activity,Mus musculus [32],Non-toxic
same,Tmax,[33],2 h
same,AUC(0-t) at 6 h,[34],2370 ng·h/mL
same,concentration at 3 h,[35],53.2 ng/g
same,Ratio,Mus musculus [36],1
same,Cmax,[37],13.2 ng/mL
same,Ratio AUC,Mus musculus [38],1.8
same,AUC(0-inf),[39],2810 ng·h/mL
